Assay results published in ChEMBL document CHEMBL4251669, “Identification of Gibberellic Acid Derivatives That Deregulate Cholesterol Metabolism in Prostate Cancer Cells” (2018).
Activity calls are given as the source filed them. No cut-off for these calls is given here.

Tests used:
LNCaP [1] = assay: Cytotoxicity against human LNCAP cells assessed as reduction in cell viability at 10 uM after 72 hrs by alamar blue assay relative to control; type: functional
Outline: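 LNCaP cells (ATCC) in phenol-red-free RPMI-1640 with 5% FBS, 37 °C, 5% CO2, seeded 4000/well for 24 h, then exposed 72 h. Stocks in DMSO, final DMSO 0.3%; DMSO as negative and vinblastine 50 nM as positive control. Viability read by alamarBlue metabolic reduction. Triplicate points, at least three independent experiments.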

LNCaP [2] = assay: Induction of cholesterol metabolism deregulation in human LNCAP cells assessed as reduction in NBD-cholesterol uptake at 30 uM after 48 hrs by DAPI/Alexa fluor 633 phalloidin staining based high-content imaging analysis; type: functional, cell-based
Outline: (§1)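 LNCaP seeded 72 h on poly-L-ornithine-coated plates and treated 48 h in three replicate wells: DMSO vehicle, compounds at 30 μM, TOFA 10 μM or orlistat 20 μM. Then 3 h at 37 °C in serum-free RPMI with 0.2% BSA and 15 μM NBD-cholesterol. PFA-fixed, glycine-quenched, stained with DAPI and phalloidin. Imaged at 10× to 1000 cells/well; per-cell NBD mean fluorescence, about 3000 cells/treatment, mean ± SD.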

LNCaP [3] = assay: Induction of cholesterol metabolism deregulation in human LNCAP cells assessed as effect on fatty acid uptake at 30 uM after 48 hrs by DAPI/Alexa fluor 633 phalloidin staining based high-content imaging analysis; type: functional, cell-based
LNCaP [4] = assay: Induction of cholesterol metabolism deregulation in human LNCAP cells assessed as effect on cellular lipid content at 30 uM after 48 hrs by DAPI/Alexa fluor 633 phalloidin staining based high-content imaging analysis; type: functional, cell-based
LNCaP [5] = assay: Induction of cholesterol metabolism deregulation in human LNCAP cells assessed as reduction in free NBD-cholesterol uptake
LNCaP [6] = assay: Induction of cholesterol metabolism deregulation in human LNCAP cells assessed as reduction in NBD-cholesterol uptake at 10 uM after 48 hrs by DAPI/Alexa fluor 633 phalloidin staining based high-content imaging analysis; type: functional, cell-based
LNCaP [7] = assay: Induction of cholesterol metabolism deregulation in human LNCAP cells assessed as reduction in NBD-cholesterol uptake at 20 uM after 48 hrs by DAPI/Alexa fluor 633 phalloidin staining based high-content imaging analysis; type: functional, cell-based; outline: as §1

Structure (SMILES)	Activity (LNCaP [1]) [%]	Activity (LNCaP [2])	Activity (LNCaP [3])	Activity (LNCaP [4])	Activity (LNCaP [5])	Activity (LNCaP [6])	Activity (LNCaP [7])
C=C1C[C@]23C[C@@]1(O)CC[C@H]2[C@@]12C=C[C@H](O)[C@](C)(C(=O)O1)[C@H]2[C@@H]3C(=O)NCc1ccc(F)cc1	<30	–	–	–	–	–	–
C=C1C[C@]23C[C@@]1(O)CC[C@H]2[C@@]12C=C[C@H](O)[C@](C)(C(=O)O1)[C@H]2[C@@H]3C(=O)NCCc1ccc(Cl)cc1	<30	–	–	–	–	–	–
C=C1C[C@]23C[C@@]1(O)CC[C@H]2[C@@]12C=C[C@H](O)[C@](C)(C(=O)O1)[C@H]2[C@@H]3C(=O)NCc1ccc(Br)cc1	<30	Active	inactive	inactive	Active	–	–
CCCCCCCCCCCCCCOc1ccc(C(=O)O)o1	–	–	–	–	–	Active	–
C=C1C[C@]23C[C@@]1(O)CC[C@H]2[C@@]12C=C[C@H](O)[C@](C)(C(=O)O1)[C@H]2[C@@H]3C(=O)NCCc1ccc(OC)cc1	<30	–	–	–	–	–	–
C=C1C[C@]23C[C@@]1(O)CC[C@H]2[C@@]12C=C[C@H](O)[C@](C)(C(=O)O1)[C@H]2[C@@H]3C(=O)NCCc1ccc(Br)cc1	<30	Active	inactive	inactive	Active	–	–
C=C1C[C@]23C[C@@]1(O)CC[C@H]2[C@@]12C=C[C@H](O)[C@](C)(C(=O)O1)[C@H]2[C@@H]3C(=O)NCCc1ccc(F)cc1	<30	Active	inactive	inactive	Active	–	–
C=C1C[C@]23C[C@@]1(O)CC[C@H]2[C@@]12C=C[C@H](O)[C@](C)(C(=O)O1)[C@H]2[C@@H]3C(=O)O [GIBBERELLIN GA3]	<30	Active	inactive	inactive	–	–	–
C=C1C[C@]23C[C@@]1(O)CC[C@H]2[C@@]12C=C[C@H](O)[C@](C)(C(=O)O1)[C@H]2[C@@H]3C(=O)NCCc1cccs1	<30	–	–	–	–	–	–
C=C1C[C@]23C[C@@]1(O)CC[C@H]2[C@@]12C=C[C@H](O)[C@](C)(C(=O)O1)[C@H]2[C@@H]3C(=O)NCc1ccc(OC)cc1	<30	–	–	–	–	–	–
CCCCCCCCCCC[C@@H](C[C@@H]1OC(=O)[C@H]1CCCCCC)OC(=O)[C@H](CC(C)C)NC=O	–	–	–	–	–	–	Active
C=C1C[C@]23C[C@@]1(O)CC[C@H]2[C@@]12C=C[C@H](O)[C@](C)(C(=O)O1)[C@H]2[C@@H]3C(=O)NCc1ccccc1	<30	–	–	–	–	–	–
C=C1C[C@]23C[C@@]1(O)CC[C@H]2[C@@]12C=C[C@H](O)[C@](C)(C(=O)O1)[C@H]2[C@@H]3C(=O)NCc1ccc(Cl)cc1	<30	Active	inactive	inactive	Active	–	–
C=C1C[C@]23C[C@@]1(O)CC[C@H]2[C@@]12C=C[C@H](O)[C@](C)(C(=O)O1)[C@H]2[C@@H]3C(=O)NCCc1ccccc1	<30	–	–	–	–	–	–
C=C1C[C@]23C[C@@]1(O)CC[C@H]2[C@@]12C=C[C@H](O)[C@](C)(C(=O)O1)[C@H]2[C@@H]3C(=O)NCCc1ccccn1	<30	Active	inactive	inactive	Active	–	–
